According to ChEMBL document CHEMBL1156296, “Development of novel, highly potent inhibitors of V-RAF murine sarcoma viral oncogene homologue B1 (BRAF): increasing cellular potency through optimization of a distal heteroaromatic group” (J Med Chem, 2010):

Assays:
[1] = Tmax in BALB/cAnNCrl mouse at 20 mg/kg, po; assay type: ADME, organism-based; set-up: dose 20 mg/kg, route oral; conditions: in vivo
How it was run: (§1)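 Female BALB/cAnNCrl mice, at least 6 weeks old, dosed once by oral gavage at 10 mL/kg in DMSO/water 1:19 v/v. Blood was taken at six or eight time points from 15 min to 18 or 24 h, three mice per time point, by terminal cardiac puncture under halothane or isoflurane into heparinized syringes. Plasma was snap frozen and stored at -70 °C.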

[2] = Growth inhibition of wild type human WM1361 cells after 5 days by SRB assay; conditions: WM1361, 120 h
[3] = Half life in BALB/cAnNCrl mouse at 20 mg/kg, po; assay type: ADME, organism-based; set-up: dose 20 mg/kg, route oral; conditions: in vivo; how it was run: as §1
[4] = Cmax in BALB/cAnNCrl mouse at 20 mg/kg, po; assay type: ADME, organism-based; set-up: dose 20 mg/kg, route oral; conditions: in vivo; how it was run: as §1
[5] = Selectivity ratio of GI50 for human WM266.4 cells expressing BRAF V600E mutant to GI50 for human WM1361 cells
[6] = Metabolic stability in mouse liver microsomes; assay type: ADME, Microsome
How it was run: (§2)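 Phase I microsomal incubation of compound at 10 μM for 30 min, stopped with 3 volumes of methanol containing 500 nM roscovitine as internal standard. Parent and metabolites were measured by LC-MS, positive-ion electrospray, on a polar reversed-phase column.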

Liver microsomes = assay: Metabolic stability in human liver microsomes; assay type: ADME, Microsome; how it was run: as §2
[7] = Growth inhibition of human WM266.4 cells expressing BRAF V600E mutant after 5 days by SRB assay; assay type: functional; conditions: WM 266-4, 120 h
[8] = target: T1, Serine/threonine-protein kinase B-raf (Homo sapiens, UniProt P15056, V600E); assay: Inhibition of BRAF V600E mutant ERK phosphorylation in human WM266.4 cells; assay type: cell-based
How it was run: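 WM266.4 melanoma cells, which carry mutant V600E BRAF, exposed to inhibitor for 6 h. ERK phosphorylation (pERK) measured and IC50 derived. Run in triplicate, with a few compounds measured once.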

[9] = Oral bioavailability in BALB/cAnNCrl mouse at 20 mg/kg; assay type: ADME, organism-based; conditions: in vivo
How it was run: (§3)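 Female BALB/cAnNCrl mice, at least 6 weeks old. The oral arm was gavage at 10 mL/kg in DMSO/water 1:19. The iv arm was 2 mg/kg (~4 μmol/kg) at 10 mL/kg in DMSO/Tween-20/water 10:1:89, sampled at seven or eight points from 5 min to 18 or 24 h. Three mice per time point, terminal cardiac blood, plasma.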

[10] = target: T1, Serine/threonine-protein kinase B-raf; assay: Inhibition of human BRAF V600E mutant expressed in baculovirus system
How it was run: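 Isolated purified V600E BRAF kinase with a 45 min incubation. Enzyme inhibition measured and IC50 derived. Run in triplicate, with one compound measured once.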

[11] = Ratio of plasma concentration in Crl:CD1-Foxn1nu mouse to GI50 for human WM266.4 cells xenografted in Crl:CD1-Foxn1nu mouse; assay type: ADME; conditions: in vivo
[12] = Oral bioavailability in BALB/cAnNCrl mouse at 10 mg/kg; assay type: ADME, organism-based; conditions: in vivo; how it was run: as §3
[13] = Cmax in BALB/cAnNCrl mouse at 10 mg/kg, po; assay type: ADME, organism-based; set-up: dose 10 mg/kg, route oral; conditions: in vivo; how it was run: as §1
[14] = Tmax in BALB/cAnNCrl mouse at 10 mg/kg, po; assay type: ADME, organism-based; set-up: dose 10 mg/kg, route oral; conditions: in vivo; how it was run: as §1
[15] = Half life in BALB/cAnNCrl mouse at 10 mg/kg, po; assay type: ADME, organism-based; set-up: dose 10 mg/kg, route oral; conditions: in vivo; how it was run: as §1
[16] = Growth inhibition of human WM266.4 cells expressing BRAF V600E mutant after 96 hrs by SRB assay

T1 sequence (P15056 2-766 V600E limits assumed): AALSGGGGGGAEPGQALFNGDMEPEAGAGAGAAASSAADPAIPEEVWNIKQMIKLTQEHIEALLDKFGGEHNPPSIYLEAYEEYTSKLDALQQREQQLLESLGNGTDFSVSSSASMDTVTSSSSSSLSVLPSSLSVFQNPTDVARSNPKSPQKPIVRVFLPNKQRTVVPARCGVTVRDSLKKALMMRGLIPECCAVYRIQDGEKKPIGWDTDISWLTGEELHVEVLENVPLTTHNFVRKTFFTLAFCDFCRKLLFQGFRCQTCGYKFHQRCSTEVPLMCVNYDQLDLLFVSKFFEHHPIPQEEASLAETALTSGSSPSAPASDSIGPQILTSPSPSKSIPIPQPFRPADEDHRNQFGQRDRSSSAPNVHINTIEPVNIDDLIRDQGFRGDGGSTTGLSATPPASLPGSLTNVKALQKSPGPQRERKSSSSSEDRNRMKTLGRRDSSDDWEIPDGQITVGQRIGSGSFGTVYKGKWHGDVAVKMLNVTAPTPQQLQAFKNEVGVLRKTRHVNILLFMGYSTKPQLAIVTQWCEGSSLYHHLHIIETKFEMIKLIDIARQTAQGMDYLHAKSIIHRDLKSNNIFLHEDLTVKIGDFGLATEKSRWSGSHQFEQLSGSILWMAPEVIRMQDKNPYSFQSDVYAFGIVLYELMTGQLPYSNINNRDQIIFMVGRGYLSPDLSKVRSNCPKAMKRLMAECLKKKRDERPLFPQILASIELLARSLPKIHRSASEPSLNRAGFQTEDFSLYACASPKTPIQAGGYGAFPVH

Which Tmax [1] does the source give for `Cn1c(=O)[nH]c2nccc(Oc3ccc(NC(=O)Nc4cc(C(C)(C)C)nn4-c4ccccc4)c4ccccc34)c21` here?
The Tmax was 1.5 h.

And the GI50 [2]?
Its GI50 is 1200 nM.

What about the half-life [3] of the same compound?
Its half-life is 1.91 h.

What about the Cmax [4] of the same compound?
Its Cmax is 35.5 µM.

And the “fold change (FC)” value [5]?
The value was 49.

What about the Stability [6] of the same compound?
The Stability was less than 30%.

And the Stability (Liver microsomes)?
The Stability was less than 30%.

What about the GI50 [7] of the same compound?
The GI50 was 24 nM.

What about the IC50 [8] of the same compound?
Its IC50 is 19 nM.

And the bioavailability [9]?
The bioavailability was 33%.

And the IC50 [10]?
The IC50 was 251 nM.

Which results are given for `Cc1ccc(-n2nc(C(C)(C)C)cc2NC(=O)Nc2ccc(Oc3ccnc4[nH]c(=O)[nH]c34)cc2)cc1`?
Tmax [1]: 0.5 h; half-life [3]: 4 h; Cmax [4]: 3.67 µM; Ratio [11]: 12; GI50 [7]: 300 nM; IC50 [8]: 420 nM; bioavailability [9]: 6.5%; IC50 [10]: 142 nM

Which results are given for `Cc1ccc(-n2nc(C(C)(C)C)cc2NC(=O)Nc2ccc(Oc3ccnc4[nH]c(=O)n(C)c34)c3ccccc23)cc1`?
bioavailability [12]: 43%; Cmax [13]: 43.3 µM; Stability [6]: < 30%; Stability (Liver microsomes): < 30%; Tmax [14]: 1 h; GI50 [7]: 16 nM; IC50 [8]: 26 nM; half-life [15]: 8.4 h; IC50 [10]: 2280 nM

Which results are given for `Cc1ccc(-n2nc(C(C)(C)C)cc2NC(=O)Nc2ccc(Oc3ccnc4c3[nH]c(=O)n4C)cc2)cc1`?
GI50 [16]: 52 nM; IC50 [8]: 36 nM; IC50 [10]: 3000 nM
